Bioassay records as filed in PubChem BioAssay.
Sampled rows, rich in hits. Any-hit rate of the full collection: about 2.1%.
VIM-2 inhibitor: inhibitors of Pseudomonas aeruginosa VIM-2 metallo-beta-lactamase; AID 1527; purified VIM-2, nitrocefin hydrolysis, epi-absorbance fluorescence; actives 0.89% (n = 290,000); inhibition, % at 5.6 µM;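 active means inhibition above the mean of all tested compounds plus 3 SD, cutoff set per screening run, cut at about 7.5% in these data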;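 further: red hydrolysis product quenches plate fluorescence so inhibitors raise well fluorescence; 0% = enzyme with DMSO and 100% = DMSO without enzyme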
CRFR2-BP ag: CRF-BP/CRF-R2 complex agonism. HEK293 CRF-R2/CRF-BP, calcium dye fluorescence (FLIPR); percent of saturating CRF peptide response. activation, % at 13.2 µM. actives 0.46% (n = 350,000);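 active means activation of at least 50%, plus an integration ratio under a set limit after plate pattern correction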;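 further: plate controls were neutral control wells without compound for no effect and CRF at EC100 for full effect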
TRPML3 agonist: activates the human TRPML3 channel | HEK293 TRPML3-YFP, Fluo-8 calcium fluorescence; 100% = the carbachol control signal | activation, % at 3 µM | actives 0.29% (n = 220,000) | AID 1448;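 active means activation above its plate's cutoff, the mean activation of the plate's test wells plus 3 SD, cut at about 12% in these data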;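 further: 0% = DMSO only wells and 100% = carbachol wells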
Target sequence (Q8TDD5 whole entry, looked up): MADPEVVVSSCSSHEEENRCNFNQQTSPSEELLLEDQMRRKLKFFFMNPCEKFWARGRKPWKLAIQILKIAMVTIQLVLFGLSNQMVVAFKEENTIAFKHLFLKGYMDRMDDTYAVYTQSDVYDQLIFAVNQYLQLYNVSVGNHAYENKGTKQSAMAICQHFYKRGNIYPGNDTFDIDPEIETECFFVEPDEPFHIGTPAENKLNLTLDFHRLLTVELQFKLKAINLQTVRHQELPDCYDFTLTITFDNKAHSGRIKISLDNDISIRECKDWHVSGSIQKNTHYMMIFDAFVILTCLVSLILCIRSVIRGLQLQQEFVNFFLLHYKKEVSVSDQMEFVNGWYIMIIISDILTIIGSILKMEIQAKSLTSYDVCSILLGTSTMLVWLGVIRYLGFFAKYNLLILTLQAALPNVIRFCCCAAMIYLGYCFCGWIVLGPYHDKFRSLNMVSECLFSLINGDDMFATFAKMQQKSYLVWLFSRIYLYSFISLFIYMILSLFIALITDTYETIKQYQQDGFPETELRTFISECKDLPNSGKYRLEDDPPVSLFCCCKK
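Test system – HEK293 line with stable expression of human TRPML3-YFP channel · Control set – carbachol 87 µM final as high control (100%), DMSO as low control (0%) · Signal – Fluo-8 calcium dye fluorescence, ex 470-495, em 515-575 nm · Incubation – 1-h 37 °C dye load, 5-s basal, 120-s post-compound reads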
IMP-1 inh: inhibitors of Pseudomonas aeruginosa IMP-1 metallo-beta-lactamase; actives 0.45% (n = 290,000); inhibition, % at 5.6 µM; purified IMP-1, nitrocefin hydrolysis, epi-absorbance fluorescence;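 active means inhibition above the mean plus 3 SD of all compounds in the same screening run, cut at about 4.5% in these data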;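 further: 0% = IMP-1 with DMSO and 100% = DMSO wells lacking enzyme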
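assay system = purified recombinant IMP-1 metallo-beta-lactamase enzyme | schedule = 15 min preincubation plus 25 min reaction at 25 °C | signal = Epi-absorbance fluorescence, 480 nm excitation, 530 nm emission | read-out basis = percent inhibition from optical density relative to buffer-blank wells | controls = IMP-1 with DMSO as 0%, enzyme-free DMSO as 100%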
CRFBP-R2 block: antagonists of CRF-binding protein/CRF-R2 receptor complex. actives 0.59% (n = 350,000). HEK293 CRF-R2/CRF-BP, CRF-induced calcium fluorescence. inhibition, % at 11.8 µM;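 active means inhibition of the ligand-induced calcium signal above about 50% at the single tested concentration, limit read from the data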
zfTRPN1 agonist: zebrafish TRPN1 (NompC) channel agonism. HEK293 zebrafish TRPN1-YFP, Fluo-8 calcium fluorescence; 100% = response to 87 µM carbachol. activation, % at 3 µM. actives 0.18% (n = 220,000);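 active means activation above its plate's cutoff, the mean activation of test wells on that plate plus 3 SD, cut at about 19% in these data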;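 further: 0% = DMSO alone and 100% = 87 µM carbachol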
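Control set: carbachol 87 µM as high control, DMSO as low control; system: HEK293 stable line with zebrafish TRPN1-YFP; read-out: % activation versus carbachol response; detection: intracellular calcium fluorescence with Fluo-8; doses: single test compound dose, 3 µM nominal, 0.3% DMSO; schedule: dye 1 h 37 °C plus 30 min RT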
An asterisk follows results filed as active; . = not tested or not shown.

SMILES | VIM-2 inhibitor | CRFR2-BP ag | TRPML3 agonist | IMP-1 inh | CRFBP-R2 block | zfTRPN1 agonist
COc1cccc(C2C=C(c3ccc(Br)s3)Nc3ncnn32)c1OC (centres undefined) | -4 | 106* | 1 | -5 | -89 | 2
CCOc1cc(-c2n[nH]c(=S)n2Cc2ccccc2)ccc1OC(F)F | . | -1 | . | . | 1 | .
COc1ccc(C2CC(c3cccs3)=NN2C(=O)CSc2nc(=O)n3cc(C)ccc3n2)cc1 (centres undefined) | . | 3 | . | . | 9 | .
CCOC(=O)C1CCCN(C2=NC(=O)/C(=C/c3ccc(O)c(OCC)c3)S2)C1 (centres undefined) | 8.9* | 2 | . | -1 | 5 | .
O=C(O)c1cc(-c2ccc(/C=C3\NC(=O)N(c4ccccc4)C3=O)o2)ccc1Cl | -2 | 0 | 0 | -1 | 4 | 0
CCOC(=O)N1CCN(Cc2nc3cc(NC(=O)c4cccs4)ccc3n2CC)CC1 | -3 | -1 | . | -1 | 1 | .
COc1cc2ccccc2cc1C(=O)N(CCN(C)C)c1nc2c(OC)ccc(OC)c2s1 | 0 | 2 | . | -1 | 72* | .
Cc1ccc(-n2ncc(C(=O)O)c2C2CCN(C(=O)OC(C)(C)C)CC2)cc1 | 8.4* | -1 | 0 | 2 | -5 | 0
CC(C)C(NS(=O)(=O)c1ccc2c(c1)oc(=O)n2C)C(=O)N1CCN(C2CCCCC2)CC1 (centres undefined) | -1 | 1 | 0 | 3 | 58* | 1
COc1cccc(-c2nc(-c3ccc4c(c3)-c3ccccc3S4(=O)=O)c(-c3ccccc3)[nH]2)c1OC | -2 | 3 | 0 | 4.8* | 29 | 0
COc1ccc(/C=N/n2c(SC)nnc2-c2ccccc2)c(OC)c1OC | 23* | 0 | -1 | -2 | -2 | -2
CC(C)CCNC(=S)NC1CCCC1 | -5 | 1 | 0 | -2 | 0 | 0
CSCCC(NC(=O)CCNC(=O)c1ccccc1Cl)c1nc2ccccc2[nH]1 (centres undefined) | . | 0 | . | . | 5 | .
CCN(C1CCCCC1)S(=O)(=O)CCNC(=O)c1ccc(OC)cc1 | . | 0 | . | . | 6 | .
N#CC(c1ccc(Cl)cc1)c1ccc2c(C(F)(F)F)cc(C(F)(F)F)nc2n1 (centres undefined) | -4 | 31 | 0 | -5 | 69* | 9
O=C(c1ccc(N2CCOCC2)c([N+](=O)[O-])c1)N1CCCC(C(F)(F)F)C1 (centres undefined) | . | -1 | . | . | -2 | .
CSc1nnc(-c2sc(-c3ccccc3)nc2C)n1C | -2 | 0 | 1 | -1 | 55* | 1
O=C(Nc1ccccc1)c1ccc(-c2ccc([N+](=O)[O-])cc2)o1 | 2 | -1 | . | 5.0* | 3 | .
CC1CCC2(CC1)NC(=O)N(NC(=O)CCc1c[nH]c3ccccc13)C2=O (centres undefined) | . | 0 | . | . | -5 | .
COc1ccc(NC(=O)CCNS(=O)(=O)c2ccc3[nH]c(=O)oc3c2)cc1Cl | -2 | -2 | . | -2 | 8 | .
CCOc1ccc(-c2nn(-c3ccccc3)cc2/C=C2\SC(=S)N(C3CCS(=O)(=O)C3)C2=O)cc1 (centres undefined) | -1 | 115* | 0 | -5 | -122 | 0
Cc1ccc2c(CC(=O)Nc3ccc(N4CCN(C)CC4)cc3C)coc2c1 | -3 | -1 | 0 | 7.0* | 6 | 1
O=C(O)Cc1ccc(C(=O)c2ccc(Cl)cc2Cl)s1 | -1 | 1 | 0 | 0 | -19 | 0
COC(=O)c1sc(NC(=O)c2ccc([N+](=O)[O-])o2)c(C#N)c1C | -2 | 41 | 8 | -2 | 74* | 19
CC1(C)Cc2c(sc(/N=C/N3CCCC3)c2C#N)C(C)(C)N1 | 2 | 10 | 0 | -2 | 62* | 1
SMILES | VIM-2 inhibitor | CRFR2-BP ag | TRPML3 agonist | IMP-1 inh | CRFBP-R2 block | zfTRPN1 agonist
Cc1cccc(NC(=O)COC(=O)c2ccccc2SCC(=O)N2CCCC2)c1 | -2 | -1 | . | -3 | -11 | .
N#Cc1cccc(NC(=O)CSc2ccc3c4c(cccc24)C(=O)c2ccccc2-3)c1 | -1 | 224* | 3 | -1 | -219 | 3
CC(=O)Nc1ccc(Sc2ncccc2C(=O)Nc2ccc(F)cc2)cn1 | -3 | 156* | 35* | -3 | -123 | 46*
Oc1ccc(Br)cc1CNc1cccc2cccnc12 | 1 | -3 | . | 1 | 2 | .
CC(NC(=O)CNC(=O)c1cccc(Cl)c1)c1ccccc1 (centres undefined) | 0 | -1 | . | 0 | 5 | .
O=C(Nc1ccc(N2CCCCCC2)cc1)c1ccccc1Cl | -3 | -5 | 0 | -3 | 81* | 0
O=C(Nc1cccc2ccccc12)N1CCN(c2ccccc2)CC1 | -1 | -2 | 1 | -3 | -5 | 0
Cc1cc(C)c(S(=O)(=O)c2ccccc2C)c(SCC(C)C)n1 | -2 | -1 | 1 | -3 | 28 | 0
CC1=NOC(=O)/C1=C\c1ccc(-c2ccc(Br)cc2)o1 | -3 | 69* | 0 | -2 | -27 | -1
c1ccc2c(Nc3ccc(N4CCOCC4)cc3)nc(N3CCOCC3)nc2c1 | 9.4* | -1 | . | -2 | -12 | .
Cc1nn(-c2ccccc2)c(OC(=O)c2cccs2)c1S(=O)(=O)c1ccccc1 | -2 | -1 | 0 | -5 | 19 | 1
Cc1ccc(SCc2ccc(C(=O)Nc3ccccc3Br)cc2)cc1 | 2 | 74* | 0 | -1 | -93 | -1
O=C(CN(C(=O)CNC(=O)c1ccco1)c1ccc(F)cc1)NC1CCCC1 | -1 | 0 | . | 0 | -6 | .
C/C(=C\c1ccccc1)CN1CCC(C(=O)N2CCCCC2)CC1 | -4 | -3 | 1 | -3 | 96* | 2
CC1CCCC(C)N1C(=O)COC(=O)c1cccs1 (centres undefined) | . | 0 | . | . | 62* | .
O=C(CN1C(=O)c2cccnc2Oc2ccc(Cl)cc21)N1CCCC1 | -3 | -1 | . | -2 | -3 | .
O=C(NC(Cc1ccccc1)c1nc2ccccc2[nH]1)c1ccc(Cl)c([N+](=O)[O-])c1 (centres undefined) | -4 | 0 | 0 | -3 | 76* | 2
Cc1cc(C)c(OCC(=O)Nc2ccccc2N2CCCCC2)c(C)c1 | . | 2 | . | . | -3 | .
CC(=O)Nc1ccc(N=Cc2c(O)c3ccccc3oc2=O)cc1 | -1 | 4 | . | -1 | -3 | .
COc1ccc(NS(=O)(=O)c2ccc(O)c(NS(=O)(=O)c3ccc(NC(C)=O)cc3)c2)cc1 | . | 0 | . | . | 0 | .
NC(=O)N(N)c1nc(N2CCCC2)nc(N2CCCC2)n1 | . | 0 | . | . | 4 | .
CCOC(=O)c1cnc(-n2nc(C)cc2C)nc1NC | 8.1* | -2 | 0 | -4 | 6 | 0
Cc1ccc(-n2nnnc2SCc2nnc(-c3ccccc3Br)o2)c(C)c1 | -2 | -1 | 0 | -4 | 87* | 1
